One series concerns the target T1, Galanin receptor type 3 (Homo sapiens, UniProt O60755).
T1 sequence (O60755 whole entry): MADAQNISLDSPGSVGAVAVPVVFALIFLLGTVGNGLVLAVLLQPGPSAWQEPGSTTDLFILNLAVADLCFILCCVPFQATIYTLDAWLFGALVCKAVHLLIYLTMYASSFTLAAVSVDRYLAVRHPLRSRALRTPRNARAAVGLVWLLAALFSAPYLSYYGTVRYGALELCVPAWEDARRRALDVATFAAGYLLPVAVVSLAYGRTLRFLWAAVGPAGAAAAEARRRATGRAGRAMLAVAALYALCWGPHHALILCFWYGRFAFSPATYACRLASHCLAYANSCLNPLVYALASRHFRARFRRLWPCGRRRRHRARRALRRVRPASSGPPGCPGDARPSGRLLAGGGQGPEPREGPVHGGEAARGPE
The experiment in a line: Binding affinity to human GalR3.

Series [1] concerns the target T2, Galanin receptor type 2 (Homo sapiens, UniProt O43603).
T2 sequence (O43603 whole entry): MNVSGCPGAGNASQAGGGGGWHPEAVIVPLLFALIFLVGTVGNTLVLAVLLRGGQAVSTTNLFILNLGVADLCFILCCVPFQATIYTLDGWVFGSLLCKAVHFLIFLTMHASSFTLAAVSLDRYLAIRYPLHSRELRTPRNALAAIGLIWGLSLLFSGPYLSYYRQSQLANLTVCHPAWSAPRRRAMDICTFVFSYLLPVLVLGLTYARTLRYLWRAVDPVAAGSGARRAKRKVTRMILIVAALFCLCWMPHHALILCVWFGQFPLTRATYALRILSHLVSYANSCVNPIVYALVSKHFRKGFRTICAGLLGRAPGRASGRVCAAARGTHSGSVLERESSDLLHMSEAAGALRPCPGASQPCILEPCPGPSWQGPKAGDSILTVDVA
In words: Binding affinity to human GalR2.

In series [2] the test system is Mus musculus. The experiment in a line: Anticonvulsant activity in CF1 mouse assessed as inhibition of 6 Hz corneal stimulation-induced limbic seizures at 4 mg/kg, ip administered 240 mins before 6 Hz corneal stimulation. The format is functional, organism-based. Further details: dose 4 mg/kg. The conditions noted are these: Limbic system. The procedure, abridged: (§1)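 Each analogue given ip at 4 mg/kg to five groups of CF-1 mice (n = 4 per group), one group per time point. Seizure challenge was 6 Hz corneal stimulation (32 mA for 3 s, corneal electrodes) at 15, 30, 60, 120 or 240 min after dosing. A mouse without a limbic seizure (jaw chomping, vibrissae twitching, forelimb clonus, Straub tail) was counted as protected.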

The target of series [3] is T2, Galanin receptor type 2. The experiment in a line: Displacement of europium-labeled galanin from human GalR2 expressed in CHO-K1 cells. The format is cell-based.
Series [4] in a line: Metabolic stability in rat serum assessed as half life at pH 7.5. The format is ADME, cell-free. The procedure, abridged:
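Peptide (final 20 µM) was incubated in 25% rat serum with 0.1 M Tris-HCl pH 7.5 at 37 °C, serum pre-warmed 10 min. Aliquots taken up to 8 h were quenched with 15% TCA in 40% isopropanol, held 15 min at -20 °C and centrifuged. Intact peptide was measured by reversed-phase HPLC peak area, and half-life was calculated from the disappearance.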

Series [5] deals with Mus musculus. The experiment in a line: Anticonvulsant activity in CF1 mouse assessed as inhibition of 6 Hz corneal stimulation-induced limbic seizures at 4 mg/kg, ip administered 30 mins before 6 Hz corneal stimulation. Further details: dose 4 mg/kg. The format is functional, organism-based. The conditions noted are these: Limbic system. The procedure, abridged: as §1
Series [6] concerns Mus musculus. In words: Anticonvulsant activity in CF1 mouse assessed as inhibition of 6 Hz corneal stimulation-induced limbic seizures at 4 mg/kg, ip administered 60 mins before 6 Hz corneal stimulation. The format is functional, organism-based. On the set-up: dose 4 mg/kg. The conditions noted are these: Limbic system. The procedure, abridged: as §1
Another series concerns the target T3, Galanin receptor type 1 (Homo sapiens, UniProt P47211).
T3 sequence (P47211 whole entry): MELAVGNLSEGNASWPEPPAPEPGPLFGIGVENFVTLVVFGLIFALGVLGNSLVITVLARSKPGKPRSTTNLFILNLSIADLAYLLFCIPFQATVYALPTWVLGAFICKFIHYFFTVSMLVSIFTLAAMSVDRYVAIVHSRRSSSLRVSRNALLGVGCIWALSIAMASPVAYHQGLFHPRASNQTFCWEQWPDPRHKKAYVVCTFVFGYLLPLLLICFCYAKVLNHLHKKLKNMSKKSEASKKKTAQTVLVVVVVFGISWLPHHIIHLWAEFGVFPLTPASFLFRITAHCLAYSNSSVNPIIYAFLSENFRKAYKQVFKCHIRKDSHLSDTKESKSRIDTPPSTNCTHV
The experiment in a line: Displacement of europium-labeled galanin from human GalR1 expressed in HEK293 EBNA cells. The format is cell-based.

Series [7] is described as follows: Partition coefficient, log D at pH 7.4 by shake-flask method. The format is physicochemical. The conditions noted are these: octanol/water. The procedure, abridged:
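Shake-flask partitioning between water-saturated n-octanol and PBS pH 7.4. Peptide (0.4 mg) was reconstituted in 1 mL PBS, or in octanol if poorly water-soluble. Octanol peptide was taken as total minus aqueous, and logD = log([octanol]/[aqueous]). Four independent preparations per analogue.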

Series [8] has as its system Mus musculus. In words: Anticonvulsant activity in CF1 mouse assessed as inhibition of 6 Hz corneal stimulation-induced limbic seizures at 4 mg/kg, ip administered 120 mins before 6 Hz corneal stimulation. The format is functional, organism-based. On the set-up: dose 4 mg/kg. The conditions noted are these: Limbic system. The essentials:
as §1

For series [9], the system named is Mus musculus. In words: Anticonvulsant activity in CF1 mouse assessed as inhibition of 6 Hz corneal stimulation-induced limbic seizures at 4 mg/kg, ip administered 15 mins before 6 Hz corneal stimulation. The format is functional, organism-based. On the set-up: dose 4 mg/kg. Particulars: Limbic system. The essentials: as §1

Activity calls are given as the source filed them. The rule behind the calls is not given here. A value given as a limit tells only on which side of the number the result lay.

For the compound H-GWTLNSAGYLLGPHAVGNHRSFSDKNGLT-OH, the Kd on Galanin receptor type 3 worked out at 69 nM; on Galanin receptor type 2 [1], 2.3 nM.
As for `CCCCCCCCCCCCCCCC(=O)NCCCC[C@H](NC(=O)[C@H](CCCCN)NC(=O)[C@H](CCCCN)NC(=O)[C@H](CC(C)C)NC(=O)[C@H](CC(C)C)NC(=O)[C@H](Cc1ccc(O)cc1)NC(=O)CNC(=O)[C@H](C)NC(=O)[C@H](CO)NC(=O)[C@H](CC(N)=O)NC(=O)[C@H](CC(C)C)NC(=O)[C@@H](NC(=O)[C@H](Cc1c[nH]c2ccccc12)NC(=O)CNC)[C@@H](C)O)C(=O)N[C@@H](CCCCN)C(N)=O`, the outcome with Mus musculus [2] was inactive. The Ki on Galanin receptor type 2 [3] was 1320 nM; at Galanin receptor type 1 it was 306 nM. Moreover, the half-life in [4] was greater than 10 h. Moreover, the result with Mus musculus [5] and in the series on Mus musculus [6] was Active.
In series [7], `CNCC(=O)N[C@@H](Cc1c[nH]c2ccccc12)C(=O)N[C@H](C(=O)N[C@@H](CC(C)C)C(=O)N[C@@H](CC(N)=O)C(=O)N[C@@H](CO)C(=O)N[C@@H](C)C(=O)NCC(=O)N[C@@H](Cc1ccc(O)cc1)C(=O)N[C@@H](CC(C)C)C(=O)N[C@@H](CC(C)C)C(=O)NCC(=O)N1CCC[C@H]1C(=O)N[C@@H](CCCCN)C(=O)N[C@@H](CCCCN)C(=O)N[C@@H](CCCCN)C(=O)N[C@@H](CCCCN)C(N)=O)[C@@H](C)O` showed a logD of 0.4. The outcome in the series with Mus musculus [2], in the series on Mus musculus [8] and in the series with Mus musculus [9] was inactive. Besides, the figures for the Ki at Galanin receptor type 2 [3] and at Galanin receptor type 1 were 24 nM and 0.4 nM, respectively. Further, in series [4], the half-life is 4.6 h.
For `CC(C)C[C@H](NC(=O)[C@H](CC(C)C)NC(=O)[C@H](Cc1ccc(O)cc1)NC(=O)CNC(=O)[C@H](C)NC(=O)[C@H](CO)NC(=O)[C@H](CC(N)=O)NC(=O)[C@H](CC(C)C)NC(=O)[C@@H](NC(=O)[C@H](Cc1c[nH]c2ccccc12)NC(=O)CN)[C@@H](C)O)C(=O)NCC(=O)N1CCC[C@H]1C(=O)N1CCC[C@H]1C(=O)N1CCC[C@H]1C(=O)NCC(=O)N[C@@H](Cc1ccccc1)C(=O)N[C@@H](CO)C(=O)N1CCC[C@H]1C(=O)N[C@@H](Cc1ccccc1)C(=O)N[C@@H](CCCN=C(N)N)C(N)=O`, the Kd at Galanin receptor type 3 stood at 15 nM; at Galanin receptor type 2 [1], 2 nM.
With `CCCCCCCCCCCCCCCC(=O)NCCCC[C@H](NC(=O)[C@@H]1CCCN1C(=O)CNC(=O)[C@H](CC(C)C)NC(=O)[C@H](CC(C)C)NC(=O)[C@H](Cc1ccc(O)cc1)NC(=O)CNC(=O)[C@H](C)NC(=O)[C@H](CO)NC(=O)[C@H](CC(N)=O)NC(=O)[C@H](CC(C)C)NC(=O)[C@@H](NC(=O)[C@H](Cc1c[nH]c2ccccc12)NC(=O)CNC)[C@@H](C)O)C(=O)N[C@@H](CCCCN)C(=O)N[C@@H](CCCCN)C(=O)N[C@@H](CCCCN)C(N)=O`, the Ki was found to be 108 nM on Galanin receptor type 2 [3] and 25.5 nM on Galanin receptor type 1. Also, the half-life in series [4] was greater than 10 h. In addition, the outcome in the series on Mus musculus [8] and in the series with Mus musculus [9] was inactive.
In series [7], `CCCCCCCCCCCCCCCC(=O)NCCCC[C@H](NC(=O)[C@H](C)NC(=O)[C@H](Cc1cnc[nH]1)NC(=O)[C@@H]1CCCN1C(=O)CNC(=O)[C@H](CC(C)C)NC(=O)[C@H](CC(C)C)NC(=O)[C@H](Cc1ccc(O)cc1)NC(=O)CNC(=O)[C@H](C)NC(=O)[C@H](CO)NC(=O)[C@H](CC(N)=O)NC(=O)[C@H](CC(C)C)NC(=O)[C@@H](NC(=O)[C@H](Cc1c[nH]c2ccccc12)NC(=O)CNC)[C@@H](C)O)C(N)=O` returned a logD of 1.55. In addition, the result with Mus musculus [2], in the series on Mus musculus [5], in the series on Mus musculus [8], in the series on Mus musculus [9] and in the series on Mus musculus [6] was inactive. This compound also returned a Ki at Galanin receptor type 2 [3] of 160 nM. In series [4], the half-life was greater than 10 h.

By Kd is commonly meant the concentration at which binding is half-saturated. A high value points to a looser complex. As a reminder, the Ki is a dissociation constant, usually derived from enzyme kinetics or from competition with a known ligand. As a reminder, the half-life is how long it takes for the measured level to halve. As a reminder, the logD is lipophilicity at a set pH, counting ionised and neutral species. Low readings indicate lower lipophilicity, high ones higher lipophilicity.
